MrgX1 agonist – human MrgX1 receptor agonism, primary screen. Q96LB2. MrgX1-HEK293 cells, Fluo-4 calcium fluorescence, agonist mode; active compounds read high. B-score at 10 µM. hit rate 0.44% among 310,000. AID 588627;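 active = calcium response B-score plate-corrected fluorescence ratio at least 3 library SD, with starting fluorescence B-score inside 5 SD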
Target sequence (Q96LB2 whole entry, looked up): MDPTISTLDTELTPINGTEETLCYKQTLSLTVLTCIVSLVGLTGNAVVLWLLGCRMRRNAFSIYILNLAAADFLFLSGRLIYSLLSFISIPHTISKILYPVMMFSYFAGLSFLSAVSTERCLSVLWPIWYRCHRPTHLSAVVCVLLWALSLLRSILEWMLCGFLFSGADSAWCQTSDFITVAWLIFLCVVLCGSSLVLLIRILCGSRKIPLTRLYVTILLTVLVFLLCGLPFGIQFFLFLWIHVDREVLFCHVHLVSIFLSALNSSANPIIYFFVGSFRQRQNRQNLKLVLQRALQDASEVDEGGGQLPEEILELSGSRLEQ
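System – MrgX1-expressing HEK293 cells · Incubation – cells plated overnight, dye loaded 0.5 h 37 °C, 0.5 h room temperature · Technique – kinetic Fluo-4 NW fluorescence of intracellular calcium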
MrgX1 allo act – human MrgX1 positive allosteric modulation, primary screen | Q96LB2 | MrgX1-HEK293, Fluo-4 calcium flux, FDSS; active compounds read high | B-score at 10 µM | hit rate 0.63% among 310,000;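 active = plate-corrected calcium response at least 3 library SD above typical, normal starting fluorescence, not activating the receptor alone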;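 also: compound read alongside a low EC10 to EC30 dose of BAM8-22 agonist; peak minus trough fluorescence over baseline measured at the second addition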
RGS4 act – potentiators or activators of RGS4. HEK293 M3R/inducible RGS4, carbachol calcium flux Fluo4; active compounds read low. B-score at 10 µM. hit rate 0.92% among 310,000. AID 463111;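 active = B-score of the integrated calcium signal more than 4 SD below the library mean, with starting fluorescence not abnormally high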;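 also: negative B-score means reduced calcium response which marks RGS4 activation or potentiation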
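System: HEK293 FlpIn-TREx cells, stable M3R, doxycycline-inducible RGS4. Timing: overnight RGS4 induction, 30 min dye load 37 °C, 20 min compound RT. Also added: carbachol, ECmax concentration. Measured by: Fluo4 fluorescence kinetic imaging of calcium. Evaluation: integrated calcium ratio converted to B score.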
MrgX1 antag – antagonists of human MrgX1 receptor | MRGX1-HEK293 calcium flux, Fluo-4, BAM8-22 antagonism; active compounds read low | B-score at 10 µM | hit rate 1.3% among 310,000 | AID 588676;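 active = calcium-response B-score plate-corrected more than 3 library SD below zero, starting fluorescence within 5 deviations, no agonist response on first addition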;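 also: peak minus trough fluorescence over baseline after final BAM8-22 challenge near maximal dose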
RGS4 block – inhibitors of human RGS4. P49798. HEK293 M3R/RGS4 inducible, Fluo-4 calcium flux; active compounds read high; triggered by carbachol at its EC20. B-score at 10 µM. hit rate 0.45% among 310,000. AID 463165;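 active = B-score, a plate-corrected calcium signal, over three deviations above library mean, with baseline fluorescence within five deviations of library mean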;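 also: RGS4 expression induced by doxycycline in cells with stable M3 receptor; B-score is computed from the integrated fluorescence ratio over baseline after carbachol; higher B-score means a larger calcium signal and so more RGS4 inhibition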
Target sequence (P49798 whole entry, looked up): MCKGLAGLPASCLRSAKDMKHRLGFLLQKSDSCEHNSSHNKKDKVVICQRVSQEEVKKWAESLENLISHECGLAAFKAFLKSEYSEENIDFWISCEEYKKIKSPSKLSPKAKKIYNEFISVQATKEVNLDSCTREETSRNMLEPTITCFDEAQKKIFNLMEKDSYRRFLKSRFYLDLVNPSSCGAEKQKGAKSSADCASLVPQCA
MrgX1 ag confirm – reconfirmed activator of human MrgX1 receptor signaling; shares compounds with MrgX1 agonist; MrgX1-HEK293, Fluo-4 calcium fluorescence, FDSS; activation, % at 10 µM; hit rate 78% among 600; AID 602412;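 active = calcium signal rise, corrected for plate position, at least 3 library SD high, with starting brightness within 5 such deviations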; also: reference of the scale not given here
HEK293 Ca flux – activity in parental HEK293 cells lacking MrgX1 | fluorescence ratio F(max-min)/F0 at 10 µM | shares compounds with MrgX1 antag | Fluo-4 calcium fluorescence, FDSS | AID 624111 | hit rate 2% among 4,000;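 active = duplicate-averaged calcium fluorescence ratio at least three times the standard deviation of buffer wells, a nonspecific response in parental cells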
HEK293 Ca counter – activity in parental HEK293 cells without MrgX1; shares compounds with MrgX1 antag; parental HEK293 calcium flux, Fluo-4 fluorescence ratio; active compounds read high; fluorescence ratio F(max-min)/F0 at 10 µM; hit rate 0.4% among 4,000; AID 624114;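 active = calcium fluorescence ratio, averaged over duplicates, at least 3 SD of the buffer-well ratio, meaning a nonspecific response in receptor-free cells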;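 also: untransfected parental HEK293 lacking MrgX1 used as counterscreen for MrgX1 allosteric activators; fluorescence change taken during the second addition on a kinetic imager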
HEK293 Ca cntr2 – counter-screen for MrgX1 activators: effect in parental HEK293 cells | shares compounds with MrgX1 antag | Fluo-4 calcium fluorescence (FDSS); active compounds read high | fluorescence ratio F(max-min)/F0 at 10 µM | hit rate 8.7% among 4,000;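 active = calcium fluorescence ratio at least three times the spread of buffer wells, meaning a non-specific response in parental cells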
Numbers without * were called inactive; i = inactive; . = no result given. Sampled rows, rich in hits. Any-hit rate of the full collection: about 3.5%.

SMILES	MrgX1 agonist	MrgX1 allo act	RGS4 act	MrgX1 antag	RGS4 block	MrgX1 ag confirm	HEK293 Ca flux	HEK293 Ca counter	HEK293 Ca cntr2
O=c1cc(N2CCCCC2)c(-c2ccccc2)nn1Cc1cccc(Cl)c1	i	i	i	i	i	.	.	.	.
COc1ccc(Cl)cc1NC(=O)CN(C)C(=O)Cc1ccc2c(c1)CCC2	i	i	i	i	i	.	.	.	.
O/C(=C\c1ccc2ccccc2n1)c1ccncc1	64*	i	i	i	i	355%*	i	i	127*
O=C(NCc1ccco1)C1CCCN1C(=O)Nc1ccccc1 (configuration not stated)	i	i	i	i	i	.	.	.	.
Cc1noc(C)c1S(=O)(=O)Nc1ccc(C#N)cc1	i	i	i	i	i	.	.	.	.
Cc1cccc(CCN2CCN=C2Nc2ccccc2)c1	50*	i	.	i	.	278%*	i	i	67*
Cc1nn(-c2ccccc2)c2c1C(c1ccc(F)cc1F)C(C#N)=C(N)O2 (configuration not stated)	27*	i	i	i	i	183%*	i	i	i
COc1ccccc1CNC(=O)CCNS(=O)(=O)c1ccc2c(c1)oc(=O)n2C	i	i	i	i	i	.	.	.	.
O=C(NCC(=O)N1CCN(S(=O)(=O)/C=C/c2ccccc2)CC1)c1ccc(Cl)cc1	i	i	i	i	i	.	.	.	.
COc1ccc(S(=O)(=O)NCC(c2cccnc2)N2CCN(C)CC2)cc1OC (configuration not stated)	i	i	i	i	i	.	.	.	.
CCOC(=O)c1ccccc1-c1cn2cc(Cl)ccc2n1	30*	i	i	i	i	152%*	i	i	i
CCCCCN=C(N)N/N=C/c1c[nH]c2ccc(OC)cc12	75*	i	i	i	i	488%*	i	i	137*
CCN1CCc2c(sc(NC(=O)c3ccc4ccccc4c3)c2C(N)=O)C1	44*	i	i	i	i	i	i	i	i
CCOc1ccccc1/C=N/OCC(=O)NCc1ccc(F)cc1	i	i	i	i	i	.	.	.	.
COc1ccc(/C=C/C(=O)c2cc(Cl)ccc2O)c(OC)c1	i	i	i	i	i	.	.	.	.
COc1ccc(CCNc2cc(C)nc(N)n2)cc1OC	45*	i	i	i	i	242%*	i	i	i
O=C1CSc2ccc(C(=O)NCCC3=CCCCC3)cc2N1	119*	i	i	i	i	i	i	i	i
O=C(CC(=O)c1ccccc1)Nc1cc([N+](=O)[O-])ccc1Cl	i	i	i	i	i	.	.	.	.
COc1cc(OC)cc(C(=O)NC(=S)NNC(=O)Cc2cccs2)c1	72*	i	i	i	i	535%*	i	i	102*
CCCOc1ccc(CSC(=N)N)cc1C(=O)OC	i	i	i	i	i	.	.	.	.
C(=N\n1cnnc1)/c1ccccn1	i	i	i	i	i	.	.	.	.
Clc1ccc(-c2nc(N3CCCCC3)nc3ccccc23)cc1	i	i	i	i	i	.	.	.	.
Cc1cc(=O)oc2ccc(OCC(=O)N3CCC(C)CC3)cc12	28*	i	i	i	i	215%*	i	i	i
COCCCNC(=O)C1c2ccccc2Oc2ccccc21	i	i	i	i	i	.	.	.	.
Cc1cc(CSC(=N)N)c(CSC(=N)N)cc1C	91*	i	i	i	i	246%*	i	i	i
SMILES	MrgX1 agonist	MrgX1 allo act	RGS4 act	MrgX1 antag	RGS4 block	MrgX1 ag confirm	HEK293 Ca flux	HEK293 Ca counter	HEK293 Ca cntr2
N/C(=N\OC(=O)C1CCCCC1)c1ccc(Br)cc1	i	i	i	i	i	.	.	.	.
Cc1csc(NC(=O)c2cc(=O)[nH]c3ccc(S(=O)(=O)N4CCOCC4)cc23)n1	55*	i	i	i	i	266%*	i	i	i
O=C(Nc1nnc(-c2ccccc2Cl)o1)c1nc2ccccc2s1	103*	i	i	i	i	433%*	i	i	84*
O=c1c2c(-c3ccccc3)csc2ncn1/N=C/c1ccc(O)c([N+](=O)[O-])c1	i	i	i	i	i	.	.	.	.
Cc1ccccc1C(=O)NNC(=S)NC(=O)COc1ccccc1	120*	i	i	i	i	640%*	i	i	125*
CCCCCn1c(=O)c2ccccc2n2c(=S)[nH]nc12	i	i	i	i	i	.	.	.	.
CCCCCn1c(=N)c(S(=O)(=O)c2ccc(Cl)cc2)cc2c(=O)n3cccc(C)c3nc21	27*	i	i	i	i	94%*	i	i	i
Cc1ccc(C)c(N/C(N)=N/c2nc(C)cc(C)n2)c1	59*	i	i	i	i	385%*	i	i	85*
COc1ccc(C(=O)Nc2ccccc2[N+](=O)[O-])cc1S(=O)(=O)N1CCOCC1	i	i	i	i	i	.	.	.	.
CC(=O)Nc1ccc(NC(=O)CSc2ncc(C(=O)Nc3ccc(Cl)cc3)c(=O)n2C)cc1	i	i	i	i	i	.	.	.	.
CC(C)(C)c1ccc(C(=O)Cn2cnnc2C#N)cc1	i	i	i	i	i	.	.	.	.
CCOC(=O)c1[nH]c2ccc(F)cc2c1N=C(C)N(CC)CC	50*	i	i	i	i	116%*	i	i	i
Cc1ccccc1-n1c(CSC(=N)N)nc2ccccc2c1=O	43*	i	i	i	i	221%*	i	i	i
Cc1cc2oc(=O)cc(CN3CCCc4ccccc43)c2cc1C	67*	i	i	i	i	179%*	i	i	i
COc1ccc(S(=O)(=O)n2nc(-c3cc(OC)c(OC)c(OC)c3)cc2N)cc1OC	i	i	.	i	.	.	.	.	.
CC(=O)N1CCOc2ccc(S(=O)(=O)N3CCN(c4cc(C)ccc4C)CC3)cc21	i	i	i	i	i	.	.	.	.

High-throughput results deposited in PubChem by Johns Hopkins Ion Channel Center.
